Measured values: publication PMC5812400 (ESMO Open, 2018)

System: adult patients with advanced non-haematological malignancies
Experiment: Safety and tolerability
Assay type: in vivo, human
Summary of the method: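 Patients on milled oral capsules, fasted, in 28-day cycles. AEs and SAEs recorded from first dose through 30 days after last dose. Graded by NCI CTCAE v4.03 and coded to MedDRA v19.0. Relatedness to study drug judged by investigator.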

## CC(C)n1nc(-c2ccc3oc(N)nc3c2)c2c(N)ncnc21 [TAK-228, Sapanisertib]
QD 3 mg (n=11)
  AE resulting in TAK-228 discontinuation: 0 n (%)
  Drug-related AE: 10 (91) n (%)
  Drug-related AE: Abdominal pain: 2 (18) n (%)
  Drug-related AE: Decreased appetite: 3 (27) n (%)
  Drug-related AE: Diarrhoea: 2 (18) n (%)
  Drug-related AE: Fatigue: 6 (55) n (%)
  Drug-related AE: Hyperglycaemia: 2 (18) n (%)
  Drug-related AE: Nausea: 4 (36) n (%)
  Drug-related AE: Pruritus: 4 (36) n (%)
  Drug-related AE: Rash: 1 (9) n (%)
  Drug-related AE: Rash (maculopapular): 4 (36) n (%)
  Drug-related AE: Stomatitis: 1 (9) n (%)
  Drug-related AE: Vomiting: 1 (9) n (%)
  Drug-related SAE: 0 n (%)
  Drug-related grade ≥3 AE: 5 (46) n (%)
  Grade ≥3 AE: 6 (55) n (%)
  Grade ≥3 AE: Abdominal pain: 1 (9) n (%)
  Grade ≥3 AE: Anaemia: 0 n (%)
  Grade ≥3 AE: Blood phosphorus decreased: 1 (9) n (%)
  Grade ≥3 AE: Diarrhoea: 1 (9) n (%)
  Grade ≥3 AE: Fatigue: 0 n (%)
  Grade ≥3 AE: Hyperglycaemia: 1 (9) n (%)
  Grade ≥3 AE: Hyponatraemia: 1 (9) n (%)
  Grade ≥3 AE: Rash macular: 1 (9) n (%)
  On-study deaths: 0 n (%)
  SAE: 3 (27) n (%)
QD 4 mg (n=6)
  AE resulting in TAK-228 discontinuation: 1 (17) n (%)
  Drug-related AE: 6 (100) n (%)
  Drug-related AE: Abdominal pain: 1 (17) n (%)
  Drug-related AE: Decreased appetite: 2 (33) n (%)
  Drug-related AE: Diarrhoea: 3 (50) n (%)
  Drug-related AE: Fatigue: 4 (67) n (%)
  Drug-related AE: Hyperglycaemia: 1 (17) n (%)
  Drug-related AE: Nausea: 1 (17) n (%)
  Drug-related AE: Pruritus: 3 (50) n (%)
  Drug-related AE: Rash: 2 (33) n (%)
  Drug-related AE: Rash (maculopapular): 0 n (%)
  Drug-related AE: Stomatitis: 2 (33) n (%)
  Drug-related AE: Vomiting: 1 (17) n (%)
  Drug-related SAE: 0 n (%)
  Drug-related grade ≥3 AE: 5 (83) n (%)
  Grade ≥3 AE: 6 (100) n (%)
  Grade ≥3 AE: Abdominal pain: 0 n (%)
  Grade ≥3 AE: Anaemia: 0 n (%)
  Grade ≥3 AE: Blood phosphorus decreased: 0 n (%)
  Grade ≥3 AE: Diarrhoea: 0 n (%)
  Grade ≥3 AE: Fatigue: 2 (33) n (%)
  Grade ≥3 AE: Hyperglycaemia: 1 (17) n (%)
  Grade ≥3 AE: Hyponatraemia: 1 (17) n (%)
  Grade ≥3 AE: Rash macular: 1 (17) n (%)
  On-study deaths: 1 (17) n (%)
  SAE: 2 (33) n (%)
QD Total (n=17)
  AE resulting in TAK-228 discontinuation: 1 (6) n (%)
  Drug-related AE: 16 (94) n (%)
  Drug-related AE: Abdominal pain: 3 (18) n (%)
  Drug-related AE: Decreased appetite: 5 (29) n (%)
  Drug-related AE: Diarrhoea: 5 (29) n (%)
  Drug-related AE: Fatigue: 10 (59) n (%)
  Drug-related AE: Hyperglycaemia: 3 (18) n (%)
  Drug-related AE: Nausea: 5 (29) n (%)
  Drug-related AE: Pruritus: 7 (41) n (%)
  Drug-related AE: Rash: 3 (18) n (%)
  Drug-related AE: Rash (maculopapular): 4 (24) n (%)
  Drug-related AE: Stomatitis: 3 (18) n (%)
  Drug-related AE: Vomiting: 2 (12) n (%)
  Drug-related SAE: 0 n (%)
  Drug-related grade ≥3 AE: 10 (59) n (%)
  Grade ≥3 AE: 12 (71) n (%)
  Grade ≥3 AE: Abdominal pain: 1 (6) n (%)
  Grade ≥3 AE: Anaemia: 0 n (%)
  Grade ≥3 AE: Blood phosphorus decreased: 1 (6) n (%)
  Grade ≥3 AE: Diarrhoea: 1 (6) n (%)
  Grade ≥3 AE: Fatigue: 2 (12) n (%)
  Grade ≥3 AE: Hyperglycaemia: 2 (12) n (%)
  Grade ≥3 AE: Hyponatraemia: 2 (12) n (%)
  Grade ≥3 AE: Rash macular: 2 (12) n (%)
  On-study deaths: 1 (6) n (%)
  SAE: 5 (29) n (%)
QD arm
  Asthaenic conditions, patients: 59%
  Drug-related AE of any grade: decreased appetite: 29%
  Drug-related AE of any grade: diarrhoea: 29%
  Drug-related AE of any grade: fatigue: 59%
  Drug-related AE of any grade: nausea: 29%
  Drug-related AE of any grade: pruritus: 41%
  Grade ≥3 AE: Fatigue: 12%
  Grade ≥3 AE: Hyperglycaemia: 12%
  Grade ≥3 AE: Hyponatraemia: 12%
  Grade ≥3 AE: macular rash: 12%
  SAEs, patients: 29%
QD milled TAK-228
  Incidence of grade ≥3 drug-related AEs: 59%
QW 20 mg (n=7)
  AE resulting in TAK-228 discontinuation: 0 n (%)
  Drug-related AE: 5 (71) n (%)
  Drug-related AE: Asthaenia: 1 (14) n (%)
  Drug-related AE: Decreased appetite: 1 (14) n (%)
  Drug-related AE: Dehydration: 1 (14) n (%)
  Drug-related AE: Diarrhoea: 4 (57) n (%)
